Bioassay records: PubChem, The Scripps Research Institute Molecular Screening Center
TAAR1 antag – human TAAR1 antagonists, primary screen, Fluo-8 calcium fluorescence, CHO RD-HGA16 cells; Trace amine-associated receptor 1 (Homo sapiens), Q96RJ0; inhibition, % at 3 µM; AID 624466, 2012; antagonist; 360,000 compounds, 1.5% hits;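 active = inhibition above a per-plate cutoff, the mean inhibition of test compounds on that plate plus 3 SD, cut at about 49% in these data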;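 note: 0% = DMSO plus EC80 beta-PEA response and 100% = DMSO alone without agonist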
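Test system – hTAAR1-expressing CHO RD-HGA16 cells, Gα16-coupled · Reagent – β-PEA at EC80 concentration, post-compound challenge · Compound dosing – 3 µM, single point · Timing – 140 s kinetic read after compound, 140 s after agonist · Detection – Fluo-8 intracellular calcium dye fluorescence, real-time kinetic reads · Control set – DMSO and EC80 PEA controls · Repeats – n of 1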
OXTR potentiate – human OXTR potentiators, primary screen, fluorescence, CHO-OTR cells, Fluo-8 calcium | Oxytocin receptor (Homo sapiens), P30559 | Fluo-8 calcium fluorescence, potentiator mode; 0% = oxytocin EC15, 100% = EC100 | activation, % at 3 µM | 320,000 compounds, 0.061% hits | AID 2445, 2010;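 active = activation above that plate's cutoff, the mean activation of tested compounds plus 3 SD, cut at about 6.6% in these data, passing the limit was not always enough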;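 note: 100% uses oxytocin at 75 nM as the full agonist control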
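System: human OTR in CHO cells; Also added: sub-maximal oxytocin, roughly EC15; Timing: compound 6 min at room temperature before oxytocin, 100 s read; Technique: Fluo-8 intracellular calcium fluorescence, ex 470-495, em 515-575 nm; Controls: oxytocin EC15 low and EC100 high; Replication: singlicate.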
TAAR1 agonist – human TAAR1 agonists, primary screen, Fluo-8 calcium fluorescence, CHO RD-HGA16 cells; 360,000 compounds, 0.99% hits; activation, % at 3 µM; Trace amine-associated receptor 1 (Homo sapiens), Q96RJ0; vehicle wells 0%, saturating PEA agonist 100%;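 active = activation above the mean activation of all test compounds in the run plus 3 SD, cut at about 38% in these data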
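test system = CHO RD-HGA16 cells carrying human TAAR1 plus Gα16 | schedule = 17-24 h seeding, 75 min 37 °C dye, 30 min RT | compound dosing = 3 µM single concentration | control set = DMSO and PEA EC100 | replicates = n 1 | signal = Fluo-8 fluorescence, 5 s baseline then 140 s kinetic read | measure = percent activation vs PEA EC100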
V1aR counter – agonists of human V1a receptor, primary screen, counter-screen for OXTR agonist project, fluorescence, CHO-V1R cells; AID 2797, 2010; Vasopressin V1a receptor (Homo sapiens), P37288; 320,000 compounds, 0.25% hits; activation, % at 3 µM; Fluo-8 calcium fluorescence, agonist mode; 0% DMSO, 100% 3 nM vasopressin;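 active = activation above the mean activation of all tested compounds plus 3 SD, per screening run, cut at about 20% in these data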;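 note: signal is peak over basal fluorescence ratio across a 100 second FLIPR read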
Target sequence (P37288 whole entry, looked up): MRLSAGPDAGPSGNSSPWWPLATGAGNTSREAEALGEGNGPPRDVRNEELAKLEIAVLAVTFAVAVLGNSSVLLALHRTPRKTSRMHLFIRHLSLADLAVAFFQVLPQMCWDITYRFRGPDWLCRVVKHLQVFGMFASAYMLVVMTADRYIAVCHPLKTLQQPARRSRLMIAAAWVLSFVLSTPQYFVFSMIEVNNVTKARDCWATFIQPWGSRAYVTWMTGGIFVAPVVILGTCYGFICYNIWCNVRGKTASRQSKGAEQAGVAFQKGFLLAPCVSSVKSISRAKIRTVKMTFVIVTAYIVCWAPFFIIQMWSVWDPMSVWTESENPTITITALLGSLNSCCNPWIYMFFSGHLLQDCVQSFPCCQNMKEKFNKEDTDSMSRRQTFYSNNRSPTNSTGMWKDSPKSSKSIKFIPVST
OXTR agonist – human OXTR agonists, primary screen, fluorescence, CHO-OTR cells, Fluo-8 calcium; activation, % at 3 µM; Fluo-8 calcium fluorescence; normalized: DMSO 0%, oxytocin 100%; 320,000 compounds, 0.32% hits;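 active = activation above the mean of all tested compounds plus 3 SD, cutoff set per screening run, cut at about 20% in these data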;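 note: peak over basal fluorescence ratio from a 100 s FLIPR kinetic read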
TAAR1 ag confirm – human TAAR1 agonists, retest of hits, confirmation, Fluo-8 calcium fluorescence, CHO RD-HGA16 cells. activation, % at 3 µM. 2,400 compounds, 82% hits. shares compounds with TAAR1 agonist. scaled: DMSO 0%, maximal phenethylamine 100%;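 active = activation above a cutoff set at the run's mean compound activation plus 3 SD, cut at about 39% in these data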
Ga16 ag counter – nonselective calcium mobilization agonists, CHO-Ga16 cells, counter-screen for hTAAR1 agonist project, cell-based, fluorescence, CHO-Ga16 parental line; 2,400 compounds, 50% hits; shares compounds with TAAR1 agonist; Fluo-8 calcium fluorescence; normalized to maximal ATP response, DMSO zero; activation, % at 3 µM;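 active = activation above the run cutoff, the mean activation over all tested wells plus 3 SD, cut at about 12% in these data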;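 note: 0% = DMSO wells and 100% = maximal ATP response on the peak over basal ratio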
TAAR1 desens – TAAR1 desensitization by agonist hits, confirmation, counter-screen for TAAR1 agonist project, cell-based, fluorescence, tachyphylaxis. inhibition, % at 3 µM. CHO RD-HGA16 hTAAR1, Fluo-8 calcium, beta-PEA response inhibition. 2,400 compounds, 46% hits. shares compounds with TAAR1 agonist. AID 651951, 2012;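 active = inhibition above the run cutoff, the mean inhibition of all test compounds plus 3 SD, cut at about 49% in these data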;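 note: beta-PEA stimulus applied at its EC80; loss of beta-PEA calcium signal after compound pretreatment read as receptor desensitization; 0% = DMSO with beta-PEA at EC80 and 100% = DMSO alone without agonist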
Ga16 antag count – inhibition of ATP-evoked calcium response in CHO-Ga16 cells, counter-screen for TAAR1 agonist project, cell-based, fluorescence; AID 651952, 2012; shares compounds with TAAR1 agonist; CHO-Ga16 ATP-induced calcium, Fluo-8 fluorescence; inhibition, % at 3 µM; 2,400 compounds, 39% hits;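 active = inhibition above the plate's mean compound inhibition plus 3 SD, computed per plate, cut at about 22% in these data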;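 note: 0% = EC80 ATP with DMSO and 100% = DMSO wells without ATP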
The depositor's hits bear a star; nt = no result given. Most compounds without a hit are left out; they make up all but 2.3% or so of the library.

SMILES	TAAR1 antag	OXTR potentiate	TAAR1 agonist	V1aR counter	OXTR agonist	TAAR1 ag confirm	Ga16 ag counter	TAAR1 desens	Ga16 antag count
CCN(CC(=O)Nc1c(F)cccc1F)C(=O)c1ccc2ccccc2n1	-9	4	0	0	0	nt	nt	nt	nt
CCN(CC)S(=O)(=O)c1ccc(N2CCOCC2)c(NC(=O)c2cccc3ccccc23)c1	40	-11	12	7	5	nt	nt	nt	nt
O=C(NC1CC(=O)N(c2ccc(Cl)cc2)C1)N1CCN(C(=O)c2ccco2)CC1 (centres undefined)	-29	-2	5	0	0	nt	nt	nt	nt
COc1ccc(C2CC(c3cccs3)=NN2C(=O)COC(=O)c2cncc(Br)c2)cc1OC (centres undefined)	-13	-26	1	0	0	nt	nt	nt	nt
Cc1ccc(-c2c(C(=O)N/N=C/c3ccsc3)nnn2-c2nonc2N)cc1	50*	-20	133*	36*	39*	125*	90*	72*	34*
Cc1ccc(OCC(=O)N2CCc3ccccc3C2)c(Br)c1	-7	-14	6	0	-3	nt	nt	nt	nt
CC(C)CN(C(=O)c1cccs1)C1CCS(=O)(=O)C1 (centres undefined)	-37	nt	2	nt	nt	nt	nt	nt	nt
CCC(=O)n1nc(-c2ccc(Cl)cc2)nc1SC	-28	-3	44*	0	-1	44*	1	5	-11
O=C(NCCc1ccccc1)C(=O)NCC1OCCN1S(=O)(=O)c1ccccc1 (centres undefined)	30	-1	80*	-1	0	78*	0	64*	6
Cc1ccc(Nc2nc(N)nc(CN3CCc4ccccc4C3)n2)cc1	5	-15	52*	-1	-3	69*	-1	-2	1
O=c1[nH]c(C2CCCN(S(=O)(=O)Cc3ccccc3)C2)nc2c1nnn2Cc1cccc(Cl)c1 (centres undefined)	-33	-4	0	1	0	nt	nt	nt	nt
O=C(Nc1ccccc1N1CCOCC1)C1CCN(S(=O)(=O)c2cccc(C(F)(F)F)c2)CC1	-21	-2	-1	0	-2	nt	nt	nt	nt
COc1ccc(S(=O)(=O)N2CCC(C(=O)N3CCN(C)CC3)CC2)cc1OC	1	-14	-2	1	1	nt	nt	nt	nt
CCOc1cc(/C=N/NC(=O)c2nnn(-c3nonc3N)c2C)ccc1OCc1cccc(F)c1	-5	-4	0	0	-1	nt	nt	nt	nt
O=C(Nc1ccc(OCc2ccccc2)cc1)c1cccnc1	57*	-16	88*	22*	21*	94*	30*	75*	26*
Nc1[nH]c(C(=O)c2ccc(Br)cc2)c(-c2ccncc2)c1C(=O)c1ccccc1	21	nt	9	nt	nt	nt	nt	nt	nt
NC(=O)c1ncn2c(=O)n(CCCl)nnc12	-10	nt	6	nt	nt	nt	nt	nt	nt
COCCNC(=O)c1c(N)[nH]c(C(=O)c2ccc(Br)cc2)c1-c1ccc(Br)cc1	1	nt	0	nt	nt	nt	nt	nt	nt
Cc1cc(=O)n2nc(N3CCCC(C(=O)NCc4cccc(Br)c4)C3)sc2n1 (centres undefined)	-11	-8	0	0	-1	nt	nt	nt	nt
CCCCCCCCN1C(=O)[C@@H](CC(=O)NCCc2ccccc2OC)C[C@@]2(C(=O)OC)C1=C[C@H](C1CCCC1)O[C@@H]2C	28	nt	62*	nt	nt	72*	3	64*	9
CC(=O)c1ccc(NC(=S)NC(NC(=O)c2ccco2)C(Cl)(Cl)Cl)cc1 (centres undefined)	43	-24	96*	38*	61*	106*	29*	80*	21
COc1cc2c(C)nc3c(c(C)nn3-c3ccccc3)c2cc1OC	-20	-4	0	0	2	nt	nt	nt	nt
COc1cc2c(-c3ccc(O)cc3)nc3c(c(C)nn3-c3ccccc3)c2cc1OC	50*	-5	40*	7	3	22	14*	49*	38*
C[C@@H](C(=O)NCC1CC1)[C@@H]1C[C@@]1(C)[C@@H](NC(=O)OCc1ccccc1)c1ccccc1	-6	-3	5	0	0	nt	nt	nt	nt
O=C(Oc1ccc(Br)cc1C(=S)N1CCCC1)c1ccccc1F	57*	-6	94*	0	-2	-3	3	8	7
CC(=O)c1ccc(NC(=O)CSc2nnc(NC(=O)c3ccco3)s2)cc1	nt	-2	nt	0	1	nt	nt	nt	nt
Cc1ccccc1NC(=S)N(C)CCc1ccccn1	7	-5	58*	0	-2	61*	2	15	8
c1ccc(CNc2nc(-c3ccccc3)nc3ccccc23)cc1	1	0	0	1	-1	nt	nt	nt	nt
COc1ccc(C(=O)Nc2cc(-c3ccc(C)cc3)no2)cc1	22	nt	18	nt	nt	nt	nt	nt	nt
